From ChEMBL document CHEMBL1128731, “Furanfurin and thiophenfurin: two novel tiazofurin analogues. Synthesis, structure, antitumor activity, and interactions with inosine monophosphate dehydrogenase” (J Med Chem, 1995)

What was measured:
[1] = tested on: HL-60; experiment: (§1) Inhibitory concentration against human HL-60 cell line(activity expressed as range); format: functional, cell-based
Procedure, shortened: (§2)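 Antiproliferative assay scoring [125I]-5-iodo-2'-deoxyuridine incorporation into DNA after 72 h drug–cell contact. Run on normal human bone marrow from five donors and in three assays on HL-60. Ratio is antilog(mean log IC50 or IC90) on bone marrow over the same on HL-60. Range limits are antilog(mean log IC50 ± 2SD).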

[2] = tested on: HL-60; experiment: Inhibitory concentration against HL-60 human promyelocytic leukemia; format: functional, cell-based
Procedure, shortened: (§3)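 Cells in log phase plated with a range of drug concentrations (B16 5×10^3 cells/well; P388, L1210, LLC 10^4 cells/well; HL-60, K562, LoVo 2.5×10^5 cells/well). Growth read by modified MTT after 72 h drug contact at 37 °C. IC50 taken as the concentration reducing optical absorption by 50%, from Chou regression analysis. Maximum concentration tested 200 μM.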

[3] = organism: Homo sapiens; experiment: (§4) Inhibitory concentration range against human bone marrow; format: functional, organism-based; procedure, shortened: as §2
[4] = organism: Homo sapiens; experiment: as §4; format: functional; procedure, shortened: as §2
[5] = tested on: K562; experiment: Compound was tested for its effect on UDP ribonucleotide levels of K562 cell at 50 uM concentration; format: functional, Homo sapiens
Procedure, shortened: (§5)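 K562 cells (1×10^7) were treated with saline or agent for 2 h at 37 °C, harvested by centrifugation and washed with cold saline. They were extracted with cold 10% trichloroacetic acid, neutralized with 0.5 M tri-n-octylamine in freon, and analyzed by HPLC. Levels are in nmol/g and expressed as % of saline control. Significance was set at p < 0.05.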

[6] = tested on: K562; experiment: Compound was tested for its effect on UMP ribonucleotide levels of K562 cell at 100 uM concentration; format: functional, Homo sapiens; procedure, shortened: as §5
[7] = tested on: K562; experiment: Compound was tested for its effect on UMP ribonucleotide levels of K562 cell at 50 uM concentration; format: functional, Homo sapiens; procedure, shortened: as §5
[8] = tested on: K562; experiment: Compound was tested for its effect on UTP ribonucleotide levels of K562 cell at 100 uM concentration; format: functional, Homo sapiens; procedure, shortened: as §5
[9] = tested on: K562; experiment: Compound was tested for its effect on UTP ribonucleotide levels of K562 cell at 10 uM concentration; format: functional, Homo sapiens; procedure, shortened: as §5
[10] = tested on: K562; experiment: Compound was tested for its effect on UTP ribonucleotide levels of K562 cell at 50 uM concentration; format: functional, Homo sapiens; procedure, shortened: as §5
[11] = tested on: K562; experiment: compound was tested for its effect on IMPDH activity against K562 cells at 50 uM concentration; format: functional, Homo sapiens
Procedure, shortened: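 K562 cells (1×10^6/mL, log phase) exposed 2 h at 37 °C to 10, 50 or 100 μM drug, or to saline. Cells washed and lysed in Tris-HCl pH 7.4/NaCl/MgCl2/NP-40/aprotinin, and the 13000g supernatant used as enzyme. Enzyme incubated 30 min at 37 °C with 286 μM [2,8-3H]IMP and 1 mM NAD. Tritium release counted; activity in nmol XMP/h/mg protein, as % of saline control.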

[12] = tested on: K562; experiment: Compound was tested for its effect on GMP ribonucleotide levels of K562 cell at 100 uM concentration; format: functional, Homo sapiens; procedure, shortened: as §5
[13] = tested on: K562; experiment: Formation of NAD analogue by compound at 100 uM concentration against human myelogenous leukemia K562; format: functional
Procedure, shortened: (§6)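 K562 cells (1×10^7/10 mL) were labeled with 185 nM [2,8-3H]adenosine for 1 h at 37 °C, then given saline or analogue for 2 h. Cells were pelleted, washed with PBS and extracted in cold 10% trichloroacetic acid. Extracts were neutralized with 0.5 M tri-n-octylamine in freon and run on SAX HPLC with ammonium phosphate buffer. Results are pmol NAD analogue per 10^9 cells.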

[14] = tested on: K562; experiment: Formation of NAD analogue by compound at 50 uM concentration against human myelogenous leukemia K562; format: functional; procedure, shortened: as §6
[15] = tested on: K562; experiment: Compound was tested for its effect on IMP ribonucleotide levels of K562 cell at 50 uM concentration; format: functional, Homo sapiens; procedure, shortened: as §5
[16] = tested on: K562; experiment: Compound was tested for its effect on NAD ribonucleotide levels of K562 cell at 10 uM concentration; format: functional, Homo sapiens; procedure, shortened: as §5
[17] = tested on: K562; experiment: Compound was tested for its effect on UDP ribonucleotide levels of K562 cell at 10 uM concentration; format: functional, Homo sapiens; procedure, shortened: as §5
[18] = tested on: K562; experiment: Compound was tested for its effect on IMPDH activity against K562 cells at 100 uM concentration; format: functional, Homo sapiens
Procedure, shortened: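 Log-phase K562 cells (1×10^6/mL) were exposed to saline or agent for 2 h at 37 °C, washed and lysed (Tris-HCl pH 7.4, NaCl, MgCl2, 0.5% NP-40, aprotinin). The cleared supernatant was incubated 30 min at 37 °C with 286 μM [2,8-3H]IMP and 1 mM NAD. Tritium release was counted by scintillation. Activity is nmol XMP/h/mg protein, also given as % of control.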

[19] = tested on: K562; experiment: Compound was tested for its effect on ADP ribonucleotide levels of K562 cell at 10 uM concentration; format: functional, Homo sapiens; procedure, shortened: as §5
[20] = tested on: K562; experiment: Compound was tested for its effect on ADP ribonucleotide levels of K562 cell at 100 uM concentration; format: functional, Homo sapiens; procedure, shortened: as §5
[21] = tested on: K562; experiment: Compound was tested for its effect on ADP ribonucleotide levels of K562 cell at 50 uM concentration; format: functional, Homo sapiens; procedure, shortened: as §5
[22] = tested on: K562; experiment: Compound was tested for its effect on AMP ribonucleotide levels of K562 cell at 50 uM concentration; format: functional, Homo sapiens; procedure, shortened: as §5
[23] = tested on: K562; experiment: Compound was tested for its effect on ATP ribonucleotide levels of K562 cell at 10 uM concentration; format: functional, Homo sapiens; procedure, shortened: as §5
[24] = tested on: K562; experiment: Compound was tested for its effect on CDP ribonucleotide levels of K562 cell at 10 uM concentration; format: functional, Homo sapiens; procedure, shortened: as §5
[25] = tested on: K562; experiment: Compound was tested for its effect on CDP ribonucleotide levels of K562 cell at 50 uM concentration; format: functional, Homo sapiens; procedure, shortened: as §5
[26] = tested on: K562; experiment: Compound was tested for its effect on GDP ribonucleotide levels of K562 cell at 100 uM concentration; format: functional, Homo sapiens; procedure, shortened: as §5
[27] = tested on: K562; experiment: Compound was tested for its effect on GDP ribonucleotide levels of K562 cell at 10 uM concentration; format: functional, Homo sapiens; procedure, shortened: as §5
[28] = tested on: Mus musculus; experiment: Average weight change of mice from onset to termination of drug treatment at 6.2 mg/kg dose; format: functional
Procedure, shortened: (§7)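 Female BD2F1 mice (8 weeks, 20–22 g), eight per group, injected ip with 10^5 L1210 cells on day 0. From 24 h later, drug in 0.9% NaCl was given ip once daily for 9 days. Body weight change was averaged from onset to termination of treatment. Early deaths from toxicity were recorded.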

[29] = tested on: Mus musculus; experiment: Compound was tested for ratio of survival time of treated to control mice x100 at 100 mg/kg dose; format: functional
Procedure, shortened: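 Female BD2F1 mice (8 weeks old, 20–22 g), eight per group, injected ip with 10^5 L1210 leukemia cells on day 0. Starting 24 h later, drug dissolved in 0.9% NaCl given ip once daily for 9 consecutive days. % T/C = survival time of treated/control mice × 100. Body weight change tracked from start to end of treatment.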

[30] = tested on: P388; experiment: Inhibitory concentration against P388 murine lymphocytic leukemia cell lines; format: functional, cell-based; settings: Mus musculus; procedure, shortened: as §3
[31] = tested on: Mus musculus; experiment: Average weight change of mice from onset to termination of drug treatment at 25 mg/kg dose; format: functional; procedure, shortened: as §7
[32] = Ratio of IC50 against HL-60; format: functional; procedure, shortened: as §2
[33] = tested on: K562; experiment: Compound was tested for its effect on UMP ribonucleotide levels of K562 cell at 10 uM concentration; format: functional, Homo sapiens; procedure, shortened: as §5
[34] = tested on: HL-60; experiment: as §1; format: functional; procedure, shortened: as §2

## NC(=O)c1csc([C@@H]2O[C@H](CO)[C@@H](O)[C@H]2O)c1
[1]
  IC50: 2.4 µM
[2]
  IC50: 13.9 µM
[3]
  IC50: 21.6 µM
[4]
  IC90: >128 µM
[5]
  Control: 134%
[6]
  Control: 107%
[7]
  Control: 115%
[8]
  Control: 87%
[9]
  Control: 91%
[10]
  Control: 99%
[11]
  Control: 37%
[12]
  Control: 80%
[13]
  Formation: 886 pmol/10^9 cells
[14]
  Formation: 505 pmol/10^9 cells
[15]
  Control: 594%
[16]
  Control: 81%
[17]
  Control: 134%
[18]
  Activity: 1.07
[19]
  Control: 122%
[20]
  Control: 105%
[21]
  Control: 114%
[22]
  Control: 140%
[23]
  Control: 92%
[24]
  Control: 84%
[25]
  Control: 82%
[26]
  Control: 77%
[27]
  Control: 97%
[28]
  Change: 8.5%
[29]
  T/C: <100%
[30]
  IC50: 3.2 µM
[31]
  Change: -9.8%
[32]
  Ratio: 5.9
[33]
  Control: 110%
[34]
  IC90: 8.3 µM
